Test results: PMC3783524 (ACS chemical biology, 2013)
“And” between values parts separate entries of the source, which are not always exact repeats. Identical values can stand only once.

Tests used:
[1] = biological target: T1, DnaK-DnaJ (Escherichia coli, UniProt P0A6Y8); assay: DnaJ-stimulated ATPase activity of DnaK; format: biochemical; conditions: result in words
Outline: (§1)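 Purified E. coli DnaK, DnaJ and GrpE (His-tagged, tag removed by TEV) and the synthetic NRLLLTG peptide. DnaK at 0.6 μM unless noted, with co-chaperone at stated levels, in 100 mM Tris-HCl, 20 mM KCl, 6 mM MgCl2, pH 7.4. Test compound added from DMSO stock. Phosphate release read by malachite green adaptation (absorbance 620 nm). Michaelis-Menten fit. Triplicates, three independent experiments.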

[2] = Solubility; format: physicochemical; conditions: result in words
[3] = biological target: T2, DnaK-GrpE (Escherichia coli, UniProt P0A6Y8); assay: GrpE-stimulated ATPase activity of DnaK; format: biochemical; conditions: for Inhibition of the DnaK-GrpE combination (ATPase): result in words
T2 sequence (P09372 whole entry): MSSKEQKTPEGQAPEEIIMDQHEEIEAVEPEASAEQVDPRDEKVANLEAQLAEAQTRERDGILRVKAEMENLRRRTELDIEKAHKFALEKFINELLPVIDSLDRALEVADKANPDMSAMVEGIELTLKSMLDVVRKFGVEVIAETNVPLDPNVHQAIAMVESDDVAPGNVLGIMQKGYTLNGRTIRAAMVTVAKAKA
T2 sequence (P0A6Y8 whole entry): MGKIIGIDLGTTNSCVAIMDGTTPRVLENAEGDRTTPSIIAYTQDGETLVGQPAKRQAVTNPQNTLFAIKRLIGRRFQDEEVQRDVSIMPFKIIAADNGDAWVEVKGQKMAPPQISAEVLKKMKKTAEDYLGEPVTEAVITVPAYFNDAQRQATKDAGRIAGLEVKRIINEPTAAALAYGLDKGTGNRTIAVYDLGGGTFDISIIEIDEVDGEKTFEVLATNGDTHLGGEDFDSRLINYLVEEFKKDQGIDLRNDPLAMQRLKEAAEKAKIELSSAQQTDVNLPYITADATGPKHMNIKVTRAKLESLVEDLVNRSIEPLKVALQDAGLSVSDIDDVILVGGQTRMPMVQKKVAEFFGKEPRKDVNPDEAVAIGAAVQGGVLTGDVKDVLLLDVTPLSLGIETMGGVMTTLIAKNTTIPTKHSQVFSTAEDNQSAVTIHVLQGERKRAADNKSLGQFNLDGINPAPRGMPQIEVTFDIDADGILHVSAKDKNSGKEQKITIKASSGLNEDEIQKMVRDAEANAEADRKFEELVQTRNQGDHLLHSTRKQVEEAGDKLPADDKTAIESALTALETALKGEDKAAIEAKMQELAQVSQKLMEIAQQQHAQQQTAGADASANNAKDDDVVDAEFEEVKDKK
Outline: as §1

[4] = biological target: T3, DnaK (Escherichia coli, UniProt P0A6Y8); assay: Fluorescence polarization, binding of FITC-HLA peptide to DnaK; conditions: FP assay; result in words
T3 sequence (P0A6Y8 whole entry): as above

[5] = biological target: T3, DnaK; assay: Intrinsic ATPase activity of DnaK alone; format: biochemical; conditions: result in words
Outline: as §1

[6] = biological target: DnaK D233A (Escherichia coli, UniProt P0A6Y8, D233A); assay: GrpE-stimulation of DnaK control mutant D233A, ATPase assay; format: biochemical; conditions: identical to wild type
Chain of DnaK D233A (P0A6Y8 whole entry D233A): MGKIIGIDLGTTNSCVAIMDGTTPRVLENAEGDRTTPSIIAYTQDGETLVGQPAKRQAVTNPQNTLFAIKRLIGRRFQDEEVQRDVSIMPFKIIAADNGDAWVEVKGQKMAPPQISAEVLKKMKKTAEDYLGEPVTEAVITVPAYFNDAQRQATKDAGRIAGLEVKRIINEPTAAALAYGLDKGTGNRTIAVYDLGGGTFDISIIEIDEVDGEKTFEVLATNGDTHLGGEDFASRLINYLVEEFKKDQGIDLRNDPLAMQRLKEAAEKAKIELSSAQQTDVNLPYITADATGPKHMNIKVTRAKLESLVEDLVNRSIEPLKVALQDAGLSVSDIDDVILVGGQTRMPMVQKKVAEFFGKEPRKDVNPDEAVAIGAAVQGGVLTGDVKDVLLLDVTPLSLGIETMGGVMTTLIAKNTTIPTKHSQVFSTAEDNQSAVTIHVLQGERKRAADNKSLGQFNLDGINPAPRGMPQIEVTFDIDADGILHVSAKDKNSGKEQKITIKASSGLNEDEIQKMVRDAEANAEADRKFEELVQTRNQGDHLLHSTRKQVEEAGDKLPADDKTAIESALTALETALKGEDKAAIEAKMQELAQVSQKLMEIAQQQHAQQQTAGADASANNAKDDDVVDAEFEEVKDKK
Chain of DnaK D233A (P09372 whole entry, further chain): as the sequence (P09372 whole entry) above

[7] = biological target: DnaK M89A (Escherichia coli, UniProt P0A6Y8, M89A); assay: GrpE-stimulation of DnaK mutant M89A, ATPase assay; format: biochemical; conditions: result in words
Chain of DnaK M89A (P09372 whole entry): as above
Chain of DnaK M89A (P0A6Y8 whole entry M89A): as the sequence (P0A6Y8 whole entry D233A) above, with M89A, A233D counted along it

[8] = biological target: GrpE (Escherichia coli, UniProt P09372); assay: Isothermal calorimetry, binding to GrpE
Chain of GrpE (P09372 whole entry): as the sequence (P09372 whole entry) above

[9] = biological target: DnaJ (Escherichia coli, UniProt P08622); assay: Isothermal calorimetry, binding to DnaJ
Chain of DnaJ (P08622 whole entry): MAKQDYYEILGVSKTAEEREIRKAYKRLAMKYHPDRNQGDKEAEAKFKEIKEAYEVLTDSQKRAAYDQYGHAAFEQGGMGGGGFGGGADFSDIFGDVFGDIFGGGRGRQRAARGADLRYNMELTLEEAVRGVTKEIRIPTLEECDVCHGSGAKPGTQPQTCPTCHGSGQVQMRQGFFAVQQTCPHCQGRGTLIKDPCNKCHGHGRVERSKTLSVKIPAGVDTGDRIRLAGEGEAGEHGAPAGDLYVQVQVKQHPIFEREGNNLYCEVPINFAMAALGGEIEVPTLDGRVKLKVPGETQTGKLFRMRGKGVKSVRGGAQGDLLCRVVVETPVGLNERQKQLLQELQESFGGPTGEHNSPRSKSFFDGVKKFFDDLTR

[10] = biological target: T3, DnaK; assay: Fluorescence polarization, binding of FAM-ATP to DnaK; conditions: for Competition with FAM-ATP for binding to DnaK: FP assay, result in words
[11] = biological target: DnaK R56A (Escherichia coli, UniProt P0A6Y8, R56A); assay: GrpE-stimulation of DnaK mutant R56A, ATPase assay; format: biochemical; conditions: result in words
Chain of DnaK R56A (P0A6Y8 whole entry R56A): as the sequence (P0A6Y8 whole entry D233A) above, with R56A, A233D counted along it
Chain of DnaK R56A (P09372 whole entry, further chain): as the sequence (P09372 whole entry) above

[12] = biological target: T2, DnaK-GrpE; assay: Fluorescence-quenching assay, physical interaction between DnaK and GrpE; format: binding; conditions: result in words
[13] = biological target: DnaK-peptide (Escherichia coli, UniProt P0A6Y8); assay: Peptide substrate; format: biochemical; conditions: NRLLLTG peptide; result in words
Chain of DnaK-peptide (P0A6Y8 whole entry): as the sequence (P0A6Y8 whole entry) above
Outline: as §1

[14] = biological target: T3, DnaK; assay: Intrinsic tryptophan fluorescence of DnaK; format: binding
Outline: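 DnaK (5 μM) held in 25 mM HEPES, 10 mM KCl, 5 mM MgCl2, pH 7.5, with 1 mM ADP or ATP and test compound (e.g. 25 or 100 μM). Incubated 30 min at 37 °C in the dark. Excitation 290 nm; emission scanned 300–450 nm or read at 340 nm. Langmuir fit. Triplicate, three independent experiments.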

[15] = biological target: T1, DnaK-DnaJ; assay: Fluorescence-quenching assay, binding of labeled DnaJ to DnaK; conditions: not statistically significant (p = 0.07)
[16] = DnaK 5 μM, 25 μM or 100 μM compound

T1 sequence (P0A6Y8 whole entry): as above

O=c1c(O)c(-c2cc(O)c(O)c(O)c2)oc2cc(O)cc(O)c12 [Myr, myricetin]
Inhibition of the DnaK-DnaJ combination (ATPase) [1]: only inhibitors of the DnaK-DnaJ combination

CC(=O)O[C@H]1C[C@@H]2CC[C@@H]3[C@H](CC[C@@]4(C)[C@H]3C[C@H]([N+]3(C)CCCCC3)[C@@H]4OC(C)=O)[C@@]2(C)C[C@@H]1[N+]1(C)CCCCC1 [PaBr, pancuronium bromide]
Solubility [2]: weakly soluble | Inhibition of the DnaK-GrpE combination (ATPase) [3]: only inhibitors of the DnaK-GrpE combination

CCCc1nc2c(C)cc(-c3nc4ccccc4n3C)cc2n1Cc1ccc(-c2ccccc2C(=O)O)cc1 [Tel, telmisartan]
Inhibition of the DnaK-DnaJ combination (ATPase) [1]: little activity | Effect on apparent affinity of DnaK for FITC-HLA [4]: no effect | Activity against DnaK alone (intrinsic ATPase) [5]: little activity | Fold increase in Km of GrpE stimulation, DnaK D233A [6]: ~ 1.5 fold | Ability to block GrpE-stimulation of DnaK M89A [7]: resistant | Kd [8]: > 100 µM | Kd [9]: > 100 µM | Competition with FAM-ATP for binding to DnaK [10]: interfered with binding | Effect on FAM-ATP binding, fold ([10]; reduced nucleotide affinity): 2 fold | Inhibition of the DnaK-GrpE combination (ATPase) [3]: only inhibitors of the DnaK-GrpE combination | Fold increase in Km of GrpE stimulation, wild type DnaK ([3]; wild type DnaK): ~ 1.5 fold | Ability to block GrpE-stimulation of DnaK R56A [11]: resistant | Effect on physical interaction between DnaK and GrpE [12]: no effect | Activity against DnaK-peptide substrate combination (ATPase) [13]: little activity

COc1cc(C(=O)NS(=O)(=O)c2ccccc2C)ccc1Cc1cn(C)c2ccc(NC(=O)OC3CCCC3)cc12 [Zaf, zafirlukast]
Kd ([14]; Apparent affinity KD for ATP-bound DnaK, ATP-bound DnaK): > 100 µM | Kd ([14]; Apparent affinity KD for DnaK in the presence of ADP, ADP 1 mM): 52 ± 12 µM | Decrease of tryptophan fluorescence intensity at 342 nm [14, 16]: ~ 25% | Shift of tryptophan fluorescence peak [14, 16]: ~ 2 nm | Effect on Trp fluorescence in the ATP-bound states ([14]; p = 0.06, result in words): no effect | Inhibition of the DnaK-DnaJ combination (ATPase) [1]: only inhibitors of the DnaK-DnaJ combination | Effect on apparent affinity of DnaK for FITC-HLA [4]: enhanced the apparent affinity | Activity against DnaK alone (intrinsic ATPase) [5]: weak or no activity | Weakening of binding of DnaJ to DnaK, fold [15]: ~ 1.8 fold and ~ 2 fold | Competition with FAM-ATP for binding to DnaK [10]: unable to compete | IC50 [3]: > 200 µM | Inhibition of the DnaK-GrpE combination (ATPase) [3]: weak or no activity | Activity against DnaK-peptide substrate combination (ATPase) [13]: has activity
